# Screens: PubChem BioAssay, several laboratories
# In the library only some 2.5% were active in any assay of this set; here they are far more common.
# KLK7 zymogen act – activators of human kallikrein-7 zymogen. activation, % at 7 µM. P49862. 0.9% of 370,000 active. purified proKLK7, EDANS-DABCYL substrate fluorescence; 100% is mature enzyme control, 0% vehicle;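 active = activation above the mean of all tested compounds plus 3 SD, computed per campaign excluding outliers beyond control limits, cut at about 13% in these data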
# Target sequence (P49862 whole entry, looked up): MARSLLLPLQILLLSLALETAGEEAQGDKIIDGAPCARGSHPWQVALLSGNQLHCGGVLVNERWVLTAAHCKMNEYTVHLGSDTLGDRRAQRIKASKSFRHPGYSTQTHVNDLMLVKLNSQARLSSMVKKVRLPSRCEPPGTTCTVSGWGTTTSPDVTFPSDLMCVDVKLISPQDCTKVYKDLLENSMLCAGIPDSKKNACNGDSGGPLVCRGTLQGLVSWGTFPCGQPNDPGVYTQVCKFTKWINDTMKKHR
# NR2E3 ag-1 – agonists of human nuclear receptor NR2E3. 0.12% of 320,000 active. Q9Y5X4. GST-NR2E3/biotin-RetCOR TR-FRET, 1536-well. inhibition of corepressor binding, % at 4.78 µM;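 active = percent inhibition above the cutoff of mean plus 3 SD of all tested compounds, set per screening campaign, cut at about 20% in these data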
# Target sequence (Q9Y5X4 whole entry, looked up): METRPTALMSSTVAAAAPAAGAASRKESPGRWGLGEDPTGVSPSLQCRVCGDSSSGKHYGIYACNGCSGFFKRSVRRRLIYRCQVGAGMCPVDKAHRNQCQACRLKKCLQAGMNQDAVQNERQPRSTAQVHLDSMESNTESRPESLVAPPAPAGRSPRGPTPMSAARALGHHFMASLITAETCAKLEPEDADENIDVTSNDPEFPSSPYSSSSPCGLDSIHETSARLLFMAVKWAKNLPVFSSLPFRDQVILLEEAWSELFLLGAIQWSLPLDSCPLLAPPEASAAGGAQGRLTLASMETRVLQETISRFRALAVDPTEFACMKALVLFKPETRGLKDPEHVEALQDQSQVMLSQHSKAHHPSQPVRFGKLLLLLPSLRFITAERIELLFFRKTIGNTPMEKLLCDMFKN
#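 Material – GST-tagged NR2E3 plus biotinylated RetCOR corepressor · Quantity – NR2E3 fusion 1.35 nM · Times – 5 h incubation at 4 °C · Medium – pH 7.5 Tris-based buffer · Technique – TR-FRET, Eu(K)-anti-GST donor, streptavidin-D2 acceptor, ex 340, em 617/671 nm · Benchmarks – high control biotin, low control 0.6% DMSO · Format – 1536-well plates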
# NR2E3 ag-2 – activates human NR2E3 receptor. Q9Y5X4. inhibition of corepressor binding, % at 3.98 µM. 0.35% of 360,000 active. CHO-S Gal4-NCOR/VP16-NR2E3 two-hybrid, luciferase;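 active = inhibition above the mean of all tested compounds plus 3 SD, cut at about 70% in these data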;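 note: higher means lower luciferase signal from less NR2E3 corepressor binding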
# ADAM10 inh – ADAM10 inhibition, QFRET primary screen; recombinant ADAM10, EDANS/DABCYL FRET peptide cleavage, 3 h; inhibition, % at 7 µM; 0.62% of 370,000 active; AID 720582;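 active = inhibition above a per-campaign cutoff equal to the mean of compounds falling between control-based bounds plus 3 SD, cut at about 20% in these data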
# ADAM17 inh – inhibits human ADAM17. P78536. recombinant ADAM17, EDANS/DABCYL FRET peptide cleavage. inhibition, % at 6.95 µM. 0.83% of 370,000 active;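 active = inhibition above the mean of compounds lying between control limits plus 3 SD, set per campaign, cut at about 8.5% in these data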
# JMJD2C inh – human JMJD2C demethylase inhibition; Q9H3R0; GST-JMJD2C(1-420) H3K9me3 demethylation, DELFIA europium; 0.069% of 330,000 active; inhibition, % at 2.35 µM;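 active = more than half of a compound's replicate wells show inhibition beyond 50%, single wells judged on their own value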;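 note: signal counts dimethyl H3K9 product captured on neutravidin plate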
# NR2E3 ag conf – NR2E3 agonism confirmed in two-hybrid assay; shares compounds with NR2E3 ag-2; CHO-S mammalian two-hybrid NR2E3-NCOR, luciferase luminescence; inhibition, % at 3.98 µM; 51% of 2,300 active; AID 624378;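 active = average inhibition above a cutoff equal to the mean inhibition of all tested compounds plus one SD, cut at about 70% in these data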
# VP16 counter – GAL4-VP16 reporter inhibition in NR2E3 agonist counterscreen | inhibition, % at 3.98 µM | 29% of 2,300 active | CHO-S GAL4-VP16 luciferase reporter, luminescence | shares compounds with NR2E3 ag-2;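 active = mean inhibition above a cutoff equal to the average over all tested compounds plus one standard deviation, cut at about 70% in these data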;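 note: luciferase from a UAS reporter driven by GAL4-VP16 transactivation; higher means less reporter light so more repression of VP16 activity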
# A number is an active result; 0 = inactive; - = no result shown.
SMILES,KLK7 zymogen act,NR2E3 ag-1,NR2E3 ag-2,ADAM10 inh,ADAM17 inh,JMJD2C inh,NR2E3 ag conf,VP16 counter
CC1(NC(=O)c2ccc(C#Cc3cccc(F)c3)cn2)COC1,0,-,-,0,0,-,-,-
CC1CCCCC1Nc1ncnc2sccc12 (stereo unspecified),0,0,0,0,0,0,0,0
Nc1ccc(S(=O)(=O)NNC(=O)C(=O)NNc2ccccc2)cc1,0,0,0,0,0,0,0,0
CC1(Br)C(Sc2ccccc2[N+](=O)[O-])=Nc2ccccc21 (stereo unspecified),0,-,0,0,0,-,-,-
Cc1cc(NNC(=O)c2cccc(C(F)(F)F)c2)nc2c1c(C)nn2C,0,0,0,0,0,0,87,0
CC(C)(C)c1ccc(-n2ncc3c2CCCC3NC(=O)c2cnccn2)cc1 (stereo unspecified),0,0,89,0,0,0,0,0
Cc1cccc(NC(=O)C2CCCN(S(=O)(=O)c3c(C)nn(C)c3C)C2)c1 (stereo unspecified),0,0,0,0,0,0,-,-
CC(C)C(=O)Nc1cccc(-c2nc3ncccc3o2)c1,0,0,0,0,0,0,-,-
CC1=NN(C(N)=S)C(=O)C1N=Nc1c(C)cc(C)cc1C (stereo unspecified),0,0,73,0,0,0,0,0
Cc1ccn2cc(C34CC5CC(CC(C5)C3)C4)nc2c1,0,0,0,0,0,0,-,-
CCn1c2ccccc2c2cc(NC(=O)CSc3nnc(-c4ccc(OC)cc4)n3N)ccc21,0,0,0,0,0,0,-,-
CCN(CC)S(=O)(=O)c1cccc(NC(=O)CNc2cccc(S(=O)(=O)N3CCCC3)c2)c1,0,0,85,0,0,0,80,0
N#Cc1cccc(C(=O)N2CCC(Oc3cccnc3)CC2)c1,0,-,-,0,0,-,-,-
Cc1cccc(N=Nc2c(C)[nH]n(C(N)=S)c2=O)c1C,0,0,-,0,0,0,-,-
O=C(O)CC(c1ccc(Br)cc1)N1Cc2ccccc2C1=O (stereo unspecified),0,0,0,0,0,0,-,-
Cn1nccc1C(=O)NC1CCCc2c1cnn2-c1ccc(C(C)(C)C)cc1 (stereo unspecified),0,0,106,0,0,0,95,84
COC1=C(c2ccccc2)C(=O)c2ccccc2C1=O,0,0,0,0,0,0,-,-
C=Cc1ccc(Cn2nc(-c3ccc(C)cc3)ccc2=O)cc1,0,0,0,0,0,0,87,72
Cc1cc(F)ccc1NC(=O)c1cc(S(=O)(=O)N2CCc3ccccc32)cn1C,0,0,0,0,0,0,-,-
Cc1ccc(C)c(NS(=O)(=O)c2ccc(-c3cnc(C4CC4)o3)cc2)c1,0,0,80,0,0,0,0,0
CN(CC(=O)Nc1ccccc1Cl)C(=O)c1cccc(S(=O)(=O)N2CCN(Cc3ccccc3)CC2)c1,0,0,102,0,0,0,0,0
CC(Sc1cccc[n+]1[O-])C(=O)NC1CCCCC1C (stereo unspecified),0,-,0,0,0,0,-,-
Cc1ccccc1N=Nc1c(C)[nH]n(C(N)=S)c1=O,0,0,0,0,0,0,0,0
Cc1noc(C)c1S(=O)(=O)Nc1ccc(C(=O)N2CCN(c3ccc(Cl)cc3)CC2)cc1,0,0,0,0,0,0,86,0
CCCOc1ccc(S(=O)(=O)NCc2ccc(OC)cc2)cc1,0,0,0,0,0,0,0,0
SMILES,KLK7 zymogen act,NR2E3 ag-1,NR2E3 ag-2,ADAM10 inh,ADAM17 inh,JMJD2C inh,NR2E3 ag conf,VP16 counter
COc1ccc(CCC(=O)Nc2cc(Cl)ccc2OC)cc1,0,0,0,0,0,0,-,-
CCOc1cccc2cc(C(=O)NCc3ccc(Cl)cc3)c(=N)oc12,0,0,0,0,0,0,-,-
Cc1cc(NC(=O)/C=C/c2ccccc2Cl)no1,0,0,0,0,0,0,-,-
CCCNC(=O)c1ccccc1NS(=O)(=O)c1ccc(OC)c(OC)c1,0,0,0,0,0,0,-,-
Cc1ccc(C2=Nc3ccccc3N(C(=O)c3ccccc3)C(C)C2)cc1 (stereo unspecified),0,0,0,0,0,0,-,-
CC(=O)Nc1ccc2nc(-c3cccn3C)[nH]c2c1,0,0,0,0,0,0,-,-
Cc1ccc(S(=O)(=O)n2ccc3c(OCCOCCNCc4ccc(F)cc4)cccc32)cc1,0,0,0,0,0,0,0,0
On1ccccc1=S,0,0,101,0,0,0,0,0
COc1cnc(-c2ccccn2)nc1Sc1ccc(Cl)cc1,0,0,0,0,0,0,0,0
COC(=O)c1c(-c2ccc(C)cc2)csc1NC(=O)Cc1ccc(OC)c(OC)c1,0,-,0,0,0,0,0,0
CCCc1cc(=O)[nH]c(SCC(=O)N2CC3(C)CC2CC(C)(C)C3)n1 (stereo unspecified),0,0,0,0,0,0,-,-
O=C(CCN1C(=O)S/C(=C\c2ccc(Cl)cc2)C1=O)Nc1ccc(C(=O)O)cc1,0,0,0,0,0,0,-,-
CC1Sc2ccc(S(=O)(=O)N3CCC(C(=O)Nc4cccc(Cl)c4)CC3)cc2NC1=O (stereo unspecified),0,0,0,0,0,0,0,0
COc1ccc(S(=O)(=O)Nc2ccccc2C(=O)Nc2nc(-c3ccc(F)cc3)cs2)cc1OC,0,0,0,0,0,0,97,83
Cc1cnc(C=NNC(N)=S)c2cccc(N)c12,0,-,0,0,0,-,-,-
Cc1cc(C(=O)OCc2nnc(-c3ccccc3)o2)c(C)n1-c1ccccc1,0,0,0,0,0,0,0,0
N=C1SC(c2ccccc2)C(=O)N1c1ncc(Cc2ccccc2)s1 (stereo unspecified),0,0,71,0,0,0,0,0
O=C(COc1ccccc1O)NNc1ccccc1,0,0,0,0,0,0,0,0
Cc1cc(=O)n(-c2ccc(O)cc2)[nH]1,0,0,0,0,0,0,0,0
CN(CC(=O)Nc1ccccc1Cl)C(=O)c1cccc(S(=O)(=O)N2CCN(c3ccc(F)cc3)CC2)c1,0,0,94,0,0,0,73,0
CC1=NN(C(N)=S)C(=O)C1N=Nc1ccc(C)cc1C (stereo unspecified),0,0,-,0,0,0,-,-
